The nature of series [1]: Genotoxicity in Salmonella typhimurium TA1535 harboring pSK1002 assessed as survival at 1 mg/ml in presence of Sprague-Dawley rat liver S9 fraction metabolic activation by SOS/umu assay relative to control. The class given is toxicity, subcellular. The settings on record: salmonella enterica subsp. enterica serovar typhimurium, read-out: Survival. Put shortly: (§1)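 Survival of S. typhimurium TA1535/pSK1002 exposed to a range of compound concentrations with or without S9 mix in 96-well format. Survival percentage measured as the cytotoxicity arm of the SOS/umu test. Concentrations with survival ≥80% are counted as non-cytotoxic.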

Series [2] in a line: Genotoxicity in Salmonella typhimurium TA1535 harboring pSK1002 assessed as umu gene induction at 0.008 mg/ml in presence of Sprague-Dawley rat liver S9 fraction metabolic activation by SOS/umu assay relative to control. To be noted: salmonella enterica subsp. enterica serovar typhimurium, read-out: FC. The class given is toxicity, subcellular. Put shortly:
(§2)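 umu induction in S. typhimurium TA1535/pSK1002, with or without S9 mix, in 96-well format. β-galactosidase read colorimetrically with ONPG substrate. Output given as relative units and induction factor (IF). The run is valid if positive controls reach IF ≥2. A compound counts as genotoxic at IF ≥2 at a concentration giving ≥80% bacterial survival.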

For series [3], the system named is Trypanosoma cruzi. The series can be described thus: Inhibition of Trypanosoma cruzi MHOM/Pe/2011/Arequipa;DTU 5 epimastigote Fe-SOD at 6.3 uM relative to control. Put shortly: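 Fe-SOD excreted by exponentially growing T. cruzi Arequipa epimastigotes cultured in supplemented MTL at 28 °C. Protein quantified by Bradford. SOD activity measured by the Beyer–Fridovich method. IC50 from inhibition curves by nonlinear regression. Mean of three independent determinations ± standard deviation.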

Series [4] is described as follows: Toxicity in BALB/c mouse infected with Trypanosoma cruzi MHOM/Pe/2011/Arequipa;DTU 5 bloodstream trypomastigote assessed as decrease in serum creatine kinase muscle to brain ratio level in acute phase at 20 mg/kg/day, po administered for 5 consecutive days starting from day 8 post infection and measured on day 100 post infection by biochemical analysis relative to control. The class given is organism-based. On the set-up: scale not given: the % may be the effect or the level left. The settings on record: in vivo. The method in brief:
(§3)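 Female BALB/c mice (10–12 weeks, 14–20 g; groups of three) were infected i.p. with 5 × 10^5 Arequipa bloodstream trypomastigotes. Dosing was oral at 20 mg/kg/day for 5 days, from day 8 pi (acute) or day 70 pi (chronic), as a 2 mg/ml suspension in 5% DMSO/0.5% HPMC; controls received vehicle. Cyclophosphamide 200 mg/kg i.p. was given at day 80 pi. Serum was collected 2 days post-treatment and at necropsy by cardiac puncture and compared with infected untreated controls.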

Series [5] in a line: Genotoxicity in Salmonella typhimurium TA1535 harboring pSK1002 assessed as umu gene induction at 0.004 mg/ml in presence of Sprague-Dawley rat liver S9 fraction metabolic activation by SOS/umu assay relative to control. The class given is toxicity, subcellular. To be noted: salmonella enterica subsp. enterica serovar typhimurium, read-out: FC. Put shortly:
as §2

The nature of series [6]: Genotoxicity in Salmonella typhimurium TA1535 harboring pSK1002 assessed as survival at 0.004 mg/ml in presence of Sprague-Dawley rat liver S9 fraction metabolic activation by SOS/umu assay relative to control. The class given is toxicity, subcellular. The settings on record: salmonella enterica subsp. enterica serovar typhimurium, read-out: Survival. The method in brief:
as §1

The nature of series [7]: Toxicity in BALB/c mouse infected with Trypanosoma cruzi MHOM/Pe/2011/Arequipa;DTU 5 bloodstream trypomastigote assessed as decrease in serum alkaline phosphatase level in acute phase at 20 mg/kg/day, po administered for 5 consecutive days starting from day 8 post infection and measured at day 14 post infection by biochemical analysis relative to control. The class given is organism-based. Set-up: scale not given: the % may be the effect or the level left. The settings on record: in vivo. Put shortly:
as §3

A short description of series [8]: Genotoxicity in Salmonella typhimurium TA1535 harboring pSK1002 assessed as umu gene induction at 0.5 mg/ml in presence of Sprague-Dawley rat liver S9 fraction metabolic activation by SOS/umu assay relative to control. To be noted: salmonella enterica subsp. enterica serovar typhimurium, read-out: FC. The class given is toxicity, subcellular. Put shortly:
as §2

A short description of series [9]: Genotoxicity in Salmonella typhimurium TA1535 harboring pSK1002 assessed as umu gene induction at 0.002 mg/ml in presence of Sprague-Dawley rat liver S9 fraction metabolic activation by SOS/umu assay relative to control. The class given is toxicity, subcellular. The settings on record: salmonella enterica subsp. enterica serovar typhimurium, read-out: FC. Put shortly: as §2

Series [10] in a line: Genotoxicity in Salmonella typhimurium TA1535 harboring pSK1002 assessed as umu gene induction at 0.063 mg/ml in presence of Sprague-Dawley rat liver S9 fraction metabolic activation by SOS/umu assay relative to control. The class given is toxicity, subcellular. The settings on record: salmonella enterica subsp. enterica serovar typhimurium, read-out: FC. Put shortly: as §2

A short description of series [11]: Genotoxicity in Salmonella typhimurium TA1535 harboring pSK1002 assessed as survival at 0.063 mg/ml in presence of Sprague-Dawley rat liver S9 fraction metabolic activation by SOS/umu assay relative to control. The class given is toxicity, subcellular. To be noted: salmonella enterica subsp. enterica serovar typhimurium, read-out: Survival. Put shortly:
as §1

Series [12] is described as follows: Toxicity in BALB/c mouse infected with Trypanosoma cruzi MHOM/Pe/2011/Arequipa;DTU 5 bloodstream trypomastigote assessed as decrease in serum creatine kinase muscle to brain ratio level in acute phase at 20 mg/kg/day, po administered for 5 consecutive days starting from day 8 post infection and measured at day 14 post infection by biochemical analysis relative to control. The class given is organism-based. Set-up: scale not given: the % may be the effect or the level left. To be noted: in vivo. Put shortly: as §3

The nature of series [13]: Genotoxicity in Salmonella typhimurium TA1535 harboring pSK1002 assessed as umu gene induction at 0.5 mg/ml in absence of Sprague-Dawley rat liver S9 fraction metabolic activation by SOS/umu assay relative to control. To be noted: salmonella enterica subsp. enterica serovar typhimurium, read-out: FC. The class given is toxicity. The method in brief: as §2
Series [14] can be described thus: Toxicity in BALB/c mouse infected with Trypanosoma cruzi MHOM/Pe/2011/Arequipa;DTU 5 bloodstream trypomastigote assessed as decrease in serum urea level in chronic phase at 20 mg/kg/day, po administered for 5 consecutive days starting from day 70 post infection measured on day 100 post infection relative to control. To be noted: in vivo. Set-up: scale not given: the % may be the effect or the level left. The class given is organism-based. The method in brief: as §3

The nature of series [15]: Toxicity in BALB/c mouse infected with Trypanosoma cruzi MHOM/Pe/2011/Arequipa;DTU 5 bloodstream trypomastigote assessed as decrease in serum alkaline phosphatase level in acute phase at 20 mg/kg/day, po administered for 5 consecutive days starting from day 8 post infection and measured on day 100 post infection by biochemical analysis relative to control. On the set-up: scale not given: the % may be the effect or the level left. The settings on record: in vivo. The class given is organism-based. Put shortly: as §3

The subject of series [16] is Trypanosoma cruzi. The series can be described thus: Antitrypanosomal activity against Trypanosoma cruzi MHOM/Pe/2011/Arequipa;DTU 5 epimastigote assessed as effect on L-alanine excretion at IC50 after 72 hrs by H NMR method relative to control. The class given is functional, organism-based. Put shortly: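 Cells were spun at 800 × g for 10 min and culture supernatants analysed by 1H NMR. Catabolite peaks were expressed as % variation versus untreated parasites.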

Series [17] is described as follows: Genotoxicity in Salmonella typhimurium TA1535 harboring pSK1002 assessed as umu gene induction at 0.008 mg/ml in absence of Sprague-Dawley rat liver S9 fraction metabolic activation by SOS/umu assay relative to control. The class given is toxicity. The settings on record: salmonella enterica subsp. enterica serovar typhimurium, read-out: FC. Put shortly:
as §2

Series [18] can be described thus: Genotoxicity in Salmonella typhimurium TA1535 harboring pSK1002 assessed as survival at 0.25 mg/ml in presence of Sprague-Dawley rat liver S9 fraction metabolic activation by SOS/umu assay relative to control. The class given is toxicity, subcellular. To be noted: salmonella enterica subsp. enterica serovar typhimurium, read-out: Survival. The method in brief:
as §1

Series [19] is described as follows: Toxicity in BALB/c mouse infected with Trypanosoma cruzi MHOM/Pe/2011/Arequipa;DTU 5 bloodstream trypomastigote assessed as decrease in serum uric acid level in chronic phase at 20 mg/kg/day, po administered for 5 consecutive days starting from day 70 post infection measured on day 100 post infection relative to control. The class given is organism-based. The settings on record: in vivo. On the set-up: scale not given: the % may be the effect or the level left. Put shortly:
as §3

From ChEMBL document CHEMBL4402517, “Rational modification of Mannich base-type derivatives as novel antichagasic compounds: Synthesis, in vitro and in vivo evaluation” (Bioorg Med Chem, 2019) come the findings set out here.

The source made the active and inactive calls. The calls are words filed in the database; no cut-off is given here. A value given as a limit tells only on which side of the number the result lay.

Usually inhibition stands for the percentage by which the read-out fell short of the control. Turning to `O=C(CCN1CCN(c2ccc(Cl)cc2)CC1)c1ccc(O)cc1`, the viability at 1 mg/ml in [1] is 213%. Moreover, the fold induction at 0.008 mg/ml in series [2] turned out to be 0.77; in [17] it was 0.71. In addition, in the series on Trypanosoma cruzi [3], the inhibition was > 50%. Besides, the Activity result is given as “<= 20%” in series [4]; “<= 10%” in series [7]; “<= 30%” in series [12]; “<= 10%” in [14]; “<= 10%” in series [15]. Moreover, the fold induction at 0.004 mg/ml in series [5] came out at 0.71. Also, the viability at 0.004 mg/ml in series [6] came out at 108%. Also, the fold induction at 0.5 mg/ml in [8] amounted to 0.46; in series [13] it was 0.26. Besides, the fold induction at 0.002 mg/ml in series [9] turned out to be 0.74. In series [10], the fold induction at 0.063 mg/ml came to 0.87. Also, the viability at 0.063 mg/ml in series [11] is 86.7%. Further, the outcome in the series with Trypanosoma cruzi [16] was Active. In addition, the viability at 0.25 mg/ml in series [18] is 138%.
As to `O=C(CCN1CCN(c2ccc(C(F)(F)F)cc2)CC1)c1ccc(O)cc1`, in series [1], the viability at 1 mg/ml stood at 216%. For the same molecule, the values for the fold induction at 0.008 mg/ml in series [2] and in series [17] were 0.83 and 0.75, respectively. The inhibition in the series with Trypanosoma cruzi [3] was > 50%. Besides, the Activity entry in series [4] is listed as “<= 30%”; in [7], “<= 30%”; in [19] it was “<= 10%”; in [12], “<= 30%”; in [15], “<= 30%”. Also, the fold induction at 0.004 mg/ml in series [5] turned out to be 0.77. Further, in [6], the viability at 0.004 mg/ml was 112%. In addition, the fold induction at 0.5 mg/ml in series [8] stood at 0.74; in [13] it was 0.43. Besides, in [9], the fold induction at 0.002 mg/ml stood at 0.89. Besides, the fold induction at 0.063 mg/ml in [10] amounted to 0.85. Further, the viability at 0.063 mg/ml in series [11] was 92.9%. Further, the outcome in the series with Trypanosoma cruzi [16] was Active. Also, the viability at 0.25 mg/ml in series [18] was 140%.
For `O=C(Cn1ccnc1[N+](=O)[O-])NCc1ccccc1` [BENZNIDAZOLE], the Activity entry in [19], in series [12] and in [14] was “<= 30%” throughout. The outcome with Trypanosoma cruzi [16] was Active.
